Series [1] is described as follows: Inhibition of TNFalpha-induced NF-kB (unknown origin) activation expressed in human NCI-H460 cells after 7 hrs by luciferase reporter gene assay. In kind it is cell-based. Conditions: NCI-H460, 7 h. The gist of the method: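 NCI-H460 cells transiently co-transfected with pNF-κB-Luc reporter and pSV-β-galactosidase internal control by lipofectamine. Medium changed after 6 h, then 6 h further culture. TNF-α (15 ng ml–1) plus compound given together for 7 h. Luciferase ratio to TNF-α-only cells, corrected for non-TNF background and viability. IC50 from sigmoidal variable-slope fit.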
Background: In a reporter assay the amount or activity of a reporter protein is the signal.

Series [2] can be described thus: Cytotoxicity against human NCI-H460/DOX cells after 48 hrs by MTT assay. Format: functional, cell-based. Conditions: NCI-H460, 48 h. The method, boiled down:
(§1)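 Cells grown overnight in DMEM + 10% FBS at 37 °C under 5% CO2, then given a range of compound concentrations for 48 h. MTT added for about 4 h, medium replaced by DMSO, absorbance read at 570/630 nm. IC50 reported as mean ± SD of five independent experiments.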
A general note: Tetrazolium dyes change colour on reduction, which living cells bring about.

In series [3] the test system is NCI-H460. The series is described as follows: Cytotoxicity against human NCI-H460 cells after 48 hrs by MTT assay. The note with it: NCI-H460, 48 h. In kind it is functional, cell-based. The method, boiled down:
as §1

The next series deals with T-24. The series is described as follows: Cytotoxicity against human T24 cells after 48 hrs by MTT assay. In kind it is functional, cell-based. The note with it: T-24, 48 h. The gist of the method:
as §1

Series [4] in a line: Cytotoxicity against human HepG2/DOX cells after 48 hrs by MTT assay. Format: functional, cell-based. The gist of the method: as §1
A short description of series [5]: Resistant factor, ratio of IC50 for human NCI-H460/DOX cells to IC50 for human NCI-H460 cells. In kind it is functional.
The subject of the next series is MGC-803. The series is described as follows: Cytotoxicity against human MGC803 cells after 48 hrs by MTT assay. In kind it is functional, cell-based. The note with it: MGC-803, 48 h. The gist of the method: as §1
Series [6] relates to NCI-H460. The series is described as follows: Cytotoxicity against human NCI-H460 cells harboring pNF-kB-Luc assessed as reduction in cell viability after 7 hrs by MTT assay relative to control. Also on record: concentration or dose not given beside the values. The note with it: nci-h460, 7 h.
In another series the test system is A549. The series is described as follows: Cytotoxicity against human A549 cells after 48 hrs by MTT assay. In kind it is functional, cell-based. The note with it: A549, 48 h. The gist of the method: as §1
A further series relates to L02. The series is described as follows: Cytotoxicity against human HL7702 cells after 48 hrs by MTT assay. In kind it is cell-based. Conditions: L02, 48 h. The method, boiled down:
as §1

The nature of series [7]: Cytotoxicity against human SPCA2 cells after 48 hrs by MTT assay. In kind it is functional, cell-based. Conditions: SPCA2, 48 h. The method, boiled down:
as §1

The next series concerns HepG2. The series is described as follows: Cytotoxicity against human HepG2 cells after 48 hrs by MTT assay. In kind it is functional, cell-based. The note with it: HepG2, 48 h. The gist of the method: as §1
A short description of series [8]: Resistant factor, ratio of IC50 for human HepG2/DOX cells to IC50 for human HepG2 cells. Format: functional.

One may read the IC50 as the concentration at which inhibition is half-maximal.

Take `C[C@H]1[C@H](C)CC[C@]2(C(=O)OCC(=O)Nc3ccccc3)CC[C@]3(C)C(=CC[C@@H]4[C@@]5(C)CCC(=O)C(C)(C)[C@@H]5CC[C@]43C)[C@H]12`: the IC50 in series [1] is 10.3 µM; in series [2] it was 26.6 µM; in the series on NCI-H460 [3], 13.8 µM; with T-24, 16 µM; in series [4] it was above 50 µM; with MGC-803, 16.1 µM. Moreover, the IC50 in the series on A549 was 14.1 µM; in the series with L02, above 50 µM; in series [7], 16.3 µM; in the series on HepG2, 24.2 µM. Also, the “Ratio IC50” value in series [5] is given as 1.94. Besides, the Activity in the series on NCI-H460 [6] is below 5%.
For `Cc1ccc(NC(=O)[C@]23CC[C@@H](C)[C@H](C)[C@H]2C2=CC[C@@H]4[C@@]5(C)CCC(=O)C(C)(C)[C@@H]5CC[C@@]4(C)[C@]2(C)CC3)cc1`, the half-inhibitory concentration (IC50) in series [1] turned out to be 5.43 µM; in series [2], 20.9 µM; with NCI-H460 [3] it was 11.9 µM; in the series on T-24, 20.1 µM; in series [4], 28.5 µM; in the series with MGC-803, 18.6 µM. The concentration for half-maximal inhibition (IC50) was 17.9 µM with A549, above 50 µM with L02, 17.3 µM in [7] and 17.6 µM in the series with HepG2. In addition, the figures for the “Ratio IC50” value in series [8] and in series [5] were 1.62 and 1.76, respectively. For the same compound, in the series with NCI-H460 [6], the Activity is below 5%.
As to `C[C@H]1[C@H](C)CC[C@]2(C(=O)NCCN(C)C)CC[C@]3(C)C(=CC[C@@H]4[C@@]5(C)CCC(=O)C(C)(C)[C@@H]5CC[C@]43C)[C@H]12`, the half-inhibitory concentration (IC50) in [1] turned out to be 0.94 µM; in series [2], 6.8 µM; in the series with NCI-H460 [3] it was 4.35 µM; with T-24, 6.35 µM; in series [4] it was 11.4 µM; with MGC-803, 7.35 µM. The IC50 is 6.01 µM with A549, above 50 µM in the series on L02, 6.91 µM in series [7] and 9.05 µM in the series with HepG2. Moreover, the “Ratio IC50” value in series [8] was 1.26; in series [5], 1.56. Further, in the series with NCI-H460 [6], the Activity is listed as below 5%.
Take `C[C@H]1[C@H](C)CC[C@]2(C(=O)Nc3ccccc3)CC[C@]3(C)C(=CC[C@@H]4[C@@]5(C)CCC(=O)C(C)(C)[C@@H]5CC[C@]43C)[C@H]12`: the IC50 in [1] came to 7.13 µM; in series [2], 25.7 µM; in the series on NCI-H460 [3] it was 12.9 µM; in the series with T-24, 13.6 µM; in series [4], 36.7 µM; in the series with MGC-803, 15.1 µM. The IC50 in the series on A549 is 16.3 µM; in the series with L02, above 50 µM; in [7], 13.5 µM; in the series on HepG2, 18.1 µM. For the same compound, the “Ratio IC50” value in series [8] was 2.02; in series [5] it was 1.99. In addition, the Activity in the series with NCI-H460 [6] is below 5%.
As to `CC(=O)O[C@H]1CC[C@]2(C)[C@H]3CC=C4[C@@H]5[C@@H](C)[C@H](C)CC[C@]5(C(=O)N5CCN(C)CC5)CC[C@@]4(C)[C@]3(C)CC[C@H]2C1(C)C`, the half-maximal inhibitory concentration (IC50) in series [1] was 4.8 µM; in [2], 49.7 µM; with NCI-H460 [3] it was 21.2 µM; with T-24, 25.4 µM; in series [4] it was above 50 µM; with MGC-803, 21.6 µM. The half-inhibitory concentration (IC50) in the series on A549 is 24.2 µM; in the series with L02, above 50 µM; in [7] it was 29.2 µM; in the series on HepG2, 27 µM. In [5], the “Ratio IC50” value is on record as 2.35. Also, the Activity in the series with NCI-H460 [6] was below 5%.
Turning to `Cc1ccc(NC(=O)COC(=O)[C@]23CC[C@@H](C)[C@H](C)[C@H]2C2=CC[C@@H]4[C@@]5(C)CCC(=O)C(C)(C)[C@@H]5CC[C@@]4(C)[C@]2(C)CC3)cc1`, the half-inhibitory concentration (IC50) was determined as 8.04 µM in series [1]; 23.8 µM in series [2]; 10.9 µM in the series with NCI-H460 [3]; 15.7 µM in the series on T-24; 39.7 µM in series [4]; 16.6 µM with MGC-803. For the same compound, the IC50 with A549 was 13.1 µM; with L02 it was above 50 µM; in [7] it was 15.6 µM; with HepG2, 20.1 µM. Besides, the results for the “Ratio IC50” value in series [8] and in series [5] were 1.98 and 2.18, respectively. Also, the Activity with NCI-H460 [6] is given as below 5%.
On to `CC(=O)O[C@H]1CC[C@]2(C)[C@H]3CC=C4[C@@H]5[C@@H](C)[C@H](C)CC[C@]5(C(=O)Nc5ccc(C)cc5)CC[C@@]4(C)[C@]3(C)CC[C@H]2C1(C)C`, for which the IC50 is 2.26 µM in series [1]; 13.5 µM in series [2]; 9.6 µM in the series with NCI-H460 [3]; 10.6 µM in the series with T-24; 20.4 µM in series [4]; 13.4 µM in the series on MGC-803. Further, the IC50 in the series on A549 is 10.3 µM; in the series with L02, above 50 µM; in [7], 11.2 µM; in the series with HepG2, 12.5 µM. Also, the “Ratio IC50” value in series [8] is listed as 1.63; in [5] it was 1.4. For the same compound, in the series on NCI-H460 [6], the Activity is recorded as below 5%.
As for `COc1ccc(NC(=O)[C@]23CC[C@@H](C)[C@H](C)[C@H]2C2=CC[C@@H]4[C@@]5(C)CC[C@H](OC(C)=O)C(C)(C)[C@@H]5CC[C@@]4(C)[C@]2(C)CC3)cc1`, the IC50 in [1] amounted to 3.64 µM; in [2] it was 22.6 µM; in the series with NCI-H460 [3], 10.6 µM; in the series with T-24, 23.8 µM; in series [4] it was 47.1 µM; in the series with MGC-803, 25.2 µM. Also, the IC50 with A549 was 31.1 µM; in the series with L02, above 50 µM; in series [7], 13.7 µM; in the series on HepG2, 24.5 µM. In addition, the “Ratio IC50” value turned out to be 1.92 in [8] and 2.12 in series [5]. The Activity in the series on NCI-H460 [6] is listed as below 5%.
As to `CC(=O)O[C@H]1CC[C@]2(C)[C@H]3CC=C4[C@@H]5[C@@H](C)[C@H](C)CC[C@]5(C(=O)Nc5ccc(C)c(C)c5)CC[C@@]4(C)[C@]3(C)CC[C@H]2C1(C)C`, the IC50 in series [1] turned out to be 4.8 µM; in series [2], 18.9 µM; with NCI-H460 [3], 10.4 µM; in the series on T-24, 16.6 µM; in series [4], 26.2 µM; in the series on MGC-803, 15 µM. The concentration for half-maximal inhibition (IC50) with A549 was 12.4 µM; in the series with L02, above 50 µM; in series [7], 12.2 µM; in the series on HepG2, 17.4 µM. Also, the “Ratio IC50” value was determined as 1.51 in [8] and 1.81 in [5]. Besides, the Activity in the series with NCI-H460 [6] is listed as below 5%.
Regarding `CC(=O)O[C@H]1CC[C@]2(C)[C@H]3CC=C4[C@@H]5[C@@H](C)[C@H](C)CC[C@]5(C(=O)Nc5ccccc5)CC[C@@]4(C)[C@]3(C)CC[C@H]2C1(C)C`, the half-inhibitory concentration (IC50) in series [1] is 2.33 µM; in series [2], 17.2 µM; in the series on NCI-H460 [3] it was 11.4 µM; in the series on T-24, 13.1 µM; in series [4], 27.4 µM; in the series on MGC-803, 14.8 µM. Moreover, the IC50 in the series with A549 is 12.9 µM; with L02, above 50 µM; in [7] it was 11.7 µM; with HepG2 it was 12.6 µM. Also, the “Ratio IC50” value is 2.17 in series [8] and 1.52 in series [5]. Besides, the Activity in the series on NCI-H460 [6] was below 5%.

For the origin of these results see ChEMBL document CHEMBL4261518, “Side chain-functionalized aniline-derived ursolic acid derivatives as multidrug resistance reversers that block the nuclear factor-kappa B (NF-κB) pathway and cell proliferation” (Medchemcomm, 2017).
